Data taken from ChEMBL document CHEMBL1154743, “A novel potent nicotinamide phosphoribosyltransferase inhibitor synthesized via click chemistry” (J Med Chem, 2010).
The source made the active and inactive calls. The rule behind the calls is not given here.

Legend:
[1] = test system: SK-MEL-2; experiment: Growth inhibition of human SK-MEL-2 cells by sulforhodamine B assay; assay type: functional
[2] = test system: BT-549; experiment: Growth inhibition of human BT549 cells by sulforhodamine B assay; assay type: functional
[3] = test system: SH-SY5Y; experiment: Induction of autophagy in human SH-SY5Y cells assessed as LC3/phosphotidylethanolamine coupling after 40 hrs by Western blot analysis; assay type: functional, cell-based
Outline: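 Western blot of LC3-I and LC3-II, with tubulin as reference, in untreated and treated cells exposed to 10 nM compound. Six independent experiments were run, using two LC3 antibodies from different sources.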

[4] = test system: CAKI-1; experiment: Growth inhibition of human Caki1 cells by sulforhodamine B assay; assay type: functional
[5] = test system: OVCAR-8; experiment: Growth inhibition of human OVCAR8 cells by sulforhodamine B assay; assay type: functional
[6] = test system: SH-SY5Y; experiment: Cytotoxicity against human SH-SY5Y cells assessed as reduction of total cellular NAD(P) level; assay type: functional, cell-based
[7] = test system: EKVX; experiment: Growth inhibition of human EKVX cells by sulforhodamine B assay; assay type: functional
[8] = test system: CCRF-CEM; experiment: Growth inhibition of human CCRF-CEM cells by sulforhodamine B assay; assay type: functional
[9] = test system: UACC-257; experiment: Growth inhibition of human UACC257 cells by sulforhodamine B assay; assay type: functional
[10] = test system: SNB-75; experiment: Growth inhibition of human SNB75 cells by sulforhodamine B assay; assay type: functional
[11] = test system: A549; experiment: Growth inhibition of human A549 cells by sulforhodamine B assay; assay type: functional
[12] = test system: Malme-3M; experiment: Growth inhibition of human MALME-3M cells by sulforhodamine B assay; assay type: functional
[13] = test system: MDA-MB-468; experiment: Growth inhibition of human MDA-MB-468 cells by sulforhodamine B assay; assay type: functional
[14] = test system: HCC 2998; experiment: Growth inhibition of human HCC2998 cells by sulforhodamine B assay; assay type: functional
[15] = Growth inhibition of human Hs 578T cells by sulforhodamine B assay; assay type: functional
[16] = test system: UO-31; experiment: Growth inhibition of human UO31 cells by sulforhodamine B assay; assay type: functional
[17] = test system: U-251; experiment: Growth inhibition of human U251 cells by sulforhodamine B assay; assay type: functional
[18] = test system: SH-SY5Y; experiment: Cytotoxicity against human SH-SY5Y cells assessed as reduction of total cellular NAD(P) level at 300 nM relative to control; assay type: functional; parameters: scale not given: the % may be the effect or the level left
Outline: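 Total cellular NAD levels in SH-SY5Y cells screened at a single fixed concentration of 300 nM. Expressed relative to control, n = 10.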

[19] = test system: NCI-H460; experiment: Growth inhibition of human NCI-H460 cells by sulforhodamine B assay; assay type: functional
[20] = test system: KM12; experiment: Growth inhibition of human KM12 cells by sulforhodamine B assay; assay type: functional
[21] = test system: SH-SY5Y; experiment: Cytotoxicity against human SH-SY5Y cells assessed as cell viability after 48 hrs by MTT assay relative to control in presence of NAD; assay type: functional
[22] = test system: SK-MEL-5; experiment: Growth inhibition of human SK-MEL-5 cells by sulforhodamine B assay; assay type: functional; conditions: read-out: LC50 (the source's name)
[23] = test system: SK-OV-3; experiment: Growth inhibition of human SKOV3 cells by sulforhodamine B assay; assay type: functional
[24] = test system: SNB-19; experiment: Growth inhibition of human SNB19 cells by sulforhodamine B assay; assay type: functional
[25] = test system: SH-SY5Y; experiment: Cytotoxicity against human SH-SY5Y cells assessed as cell viability after 48 hrs by MTT assay; assay type: functional, cell-based
Outline: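 SH-SY5Y cells incubated with compound for 48 h and viability measured by MTT. Values are mean ± SEM of 8-12 determinations.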

[26] = test system: NCI-H23; experiment: Growth inhibition of human NCI-H23 cells by sulforhodamine B assay; assay type: functional
[27] = read-out: LC50 (the source's name)

Work on `O=C(CCCCCCCn1cc(-c2cccnc2)nn1)Nc1ccccc1-c1ccccc1` yielded a GI50 [1] of 12.8 µM, a TGI [1] of 46.2 µM and a CC50 [1, 27] of 57 µM. The GI50 [2] was 1700 nM, the TGI [2] was 39.3 µM and the CC50 [2, 27] was over 100 µM. The Activity [3] was “Active”, the GI50 [4] was 776 nM and the TGI [4] was over 100 µM. It also gave a CC50 [4, 27] of over 100 µM, a GI50 [5] of 57.4 nM and a TGI [5] of over 38 µM. For the same compound, the CC50 [5, 27] was over 100 µM, the IC50 [6] was 3 nM and the GI50 [7] was 8.46 µM. The TGI [7] was over 100 µM, the CC50 [7, 27] was over 100 µM and the GI50 [8] was 3.28 µM. It also gave a TGI [8] of over 100 µM, a CC50 [8, 27] of over 100 µM and a GI50 [9] of 13.3 µM. For the same compound, the TGI [9] was 30.3 µM, the CC50 [9, 27] was 69.3 µM and the GI50 [10] was 29.8 µM. For the same compound, the TGI [10] was over 100 µM, the CC50 [10, 27] was over 100 µM and the GI50 [11] was 2100 nM. The TGI [11] was over 100 µM, the CC50 [11, 27] was over 100 µM and the GI50 [12] was 12.2 µM. It also gave a TGI [12] of 62.8 µM, a CC50 [12, 27] of over 100 µM and a GI50 [13] of 7.34 µM. It also gave a TGI [13] of over 100 µM, a CC50 [13, 27] of over 100 µM and a GI50 [14] of 700 nM. It also gave a TGI [14] of over 100 µM, a CC50 [14, 27] of over 100 µM and a GI50 [15] of 20.4 µM. It also gave a TGI [15] of over 100 µM, a CC50 [15, 27] of over 100 µM and a GI50 [16] of 16.9 µM. For the same compound, the TGI [16] was 93 µM, the CC50 [16, 27] was over 100 µM and the GI50 [17] was 521 nM. For the same compound, the TGI [17] was over 100 µM, the CC50 [17, 27] was over 100 µM and the Activity [18] was 9.9%. It also gave a GI50 [19] of 724 nM, a TGI [19] of over 100 µM and a CC50 [19, 27] of over 100 µM. The GI50 [20] was 1030 nM, the TGI [20] was 27.2 µM and the CC50 [20, 27] was over 100 µM. It also gave an Activity [21] of 97%, a CC50 [22] of 42.4 µM and a GI50 [23] of 20.5 µM. For the same compound, the TGI [23] was over 100 µM, the CC50 [23, 27] was over 100 µM and the GI50 [24] was 450 nM. The TGI [24] was over 100 µM, the CC50 [24, 27] was over 100 µM and the IC50 [25] was 3.8 nM. It also gave a GI50 [26] of 15.1 µM, a TGI [26] of over 100 µM and a CC50 [26, 27] of over 100 µM.
